# Screening results as filed in PubChem.
# LANA-nucl inh – inhibitors of KSHV LANA-nucleosome binding, primary screen, biochemical, fluorescence polarization, FITC-LANA1-23, chicken nucleosomes; FITC-LANA1-23 / chicken nucleosome fluorescence polarization; hits give low values; z-score (no concentration beside the values); 51,000 tested, 0.3% active; AID 720717, 2013;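 active = both repeat wells score below -2 in polarization z-score versus plate sample wells, excluding overly bright wells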
#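 Material: Purified chicken nucleosomes with FITC-labelled LANA N-terminal peptide (1-23) | Reagent: 50 nM FITC-LANA1-23 probe | Medium: TEN-BT buffer, pH 7.5 | Times: 10–45 min incubation at room temperature | Detection: Fluorescence polarization | Replication: Duplicates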
# BasE inh – BasE siderophore enzyme inhibitors, primary screen, biochemical, Acinetobacter baumannii ATCC 17978, fluorescence polarization. 84,000 tested, 0.1% active. purified BasE, fluorescence polarization binding displacement. inhibition, % (concentration not given with the values); in the data active = inhibition above about 25%, passing the limit was not always enough;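 also: 0% = negative plate control signal and 100% = positive plate control signal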
# * hit, by the source's call; · = no result given; ! = not active in a repeat. The full list was thinned out, with hits kept by preference.
SMILES,LANA-nucl inh,BasE inh
COc1ccc(OCCn2cnc3ccccc32)cc1,-0.2,26*
COc1ccc(C2C(C(=O)N3CCOCC3)=C(C)NC3=C2C(=O)CCC3)cc1Br (stereo unspecified),-1.5,2
CC[C@@]1(O)C[C@H](O[C@H]2C[C@H](N(C)C)[C@H](O[C@H]3C[C@H](O)[C@H](O[C@H]4CCC(=O)[C@H](C)O4)[C@H](C)O3)[C@H](C)O2)c2c(cc3c(c2O)C(=O)c2c(O)cccc2C3=O)[C@H]1C(=O)OC,0.19,·
Cc1occc1C(=O)Nc1ccc(S(=O)(=O)N(C)C)cc1,2.4,-7
O=C(Nc1ccccc1)N(Cc1nc(-c2ccccc2)no1)C1CCCCC1,-2.1*,2
CCSc1nc2c(c(=O)n1-c1cc(C)cc(C)c1)SCC2,0.32,0
O=C(O)COc1c(I)cc(Cl)c2cccnc12,·,0
O=C(CN1CCN(C2c3ccccc3-c3ccccc32)CC1)c1ccc2c(c1)OCO2,0.0085,1
COC(=O)c1sc2nc3c(c(C(F)(F)F)c2c1N)CN(C(C)=O)CC3,-8.1*,31
CC(C)Sc1nnc(NC(=O)NC(C)(C)C)s1,-0.75,0
N#C/C(=C/c1ccc(-c2ccc(S(N)(=O)=O)cc2)o1)C(=O)Nc1cc(Cl)ccc1Cl,-5.7*,30
CCOC(=O)CN1CC=CCC1,-0.0025,6
O=c1[nH]c(CN2CCCC2)nc2scc(-c3ccccc3)c12,·,-1
OCCN(CCO)c1nc(N2CCCCC2)c2nc(N(CCO)CCO)nc(N3CCCCC3)c2n1,-2.3*!,36*!
COc1ccccc1C(=O)Nc1ccc(O)cc1,·,-1
O=c1c2ccccc2ncn1CCOc1ccc(Br)cc1,·,1
O=C(NCc1ccccc1)c1cccnc1Nc1ccccc1,-1.1,0
CCNC(=S)N1CCN(S(=O)(=O)c2ccc(Cl)cc2)CC1,-2.2*,3
CC(=O)N/N=C/c1ccccc1,0.031,3
Nc1cc[n+](CC(O)CO)cc1 (stereo unspecified),-3.1*,-90
CN1CCN(C(=S)c2ccc(F)cc2)CC1,0.098,0
CCCCCCSc1s[nH]c(=O)c1C#N,-1.2,85*
CN(Cc1ccccc1)C(=O)c1cc2ncc(Br)cn2n1,0.01,-1
O=C(O)c1cc(NN=C2CCCC2)ccc1Cl,·,2
COCCNC(=O)c1cc(Br)c(C)c(C)c1C,-2.4*,2
SMILES,LANA-nucl inh,BasE inh
S=c1[nH]c2cc(Cl)c3cccnc3c2o1,2.5,51*
Nn1c(NNC(=O)c2ccccc2)nnc(-c2cccs2)c1=O,·,2
CN(C)c1ccc2c(c1)S(=O)(=O)c1cc(N(C)C)ccc1C2=O,-4*,33
CCNCc1cccs1,·,-2
CCOC(=O)C(=NCc1ccco1)NNc1cccc(C(F)(F)F)c1,·,1
CC12CC(C(C#N)=C(N)N1)c1ccccc1O2 (stereo unspecified),-0.68,0
CCOc1ccc(CN(C)CC(=O)NC2CC2)cc1OC,·,0
CSCc1c(C(=O)NCc2ccc3c(c2)OCO3)oc2ccccc12,·,1
Cc1cc(C)n(CCCNC(=O)c2ccc3ccccc3c2)n1,·,-1
C/C=C/NC(=O)c1nc2c(nnn2Cc2ccc(C)cc2)c(=O)[nH]1,-0.27,2
N#CC(C#N)=C(N)/C(C#N)=C\c1ccc(-c2ccccc2)o1,-0.11,1
Cc1ccc(NC(=O)Sc2ccc(Cl)cc2)cc1,·,0
O=C(O)c1ccccc1-c1ccccc1C(=O)O,1.3,-2
Fc1ccc(-c2nc3n(n2)Cc2ccccc2-3)cc1,1,-2
CC(C)N(C(=O)CSc1cccc[n+]1[O-])c1ccccc1,·,1
CCCSc1nnc(-c2ccc(Cl)cc2)n1Cc1ccco1,·,0
Cc1[nH]n(-c2ccccc2)c(=O)c1/C=N/O,-0.022,2
CCOC(=O)c1cc(-c2ccc(/C=C(\C#N)C(N)=C(C#N)C#N)o2)ccc1Cl,-4.5*,6
C/C(=N\NC(=O)c1ccc(O)cc1)c1ccc(S(=O)(=O)NCc2ccco2)cc1,·,29*
CN(C)/C=C1\SC(=S)N(c2ccc(Br)cc2)C1=O,-8.9*,8
Cc1ccccc1Nc1nc(N)nc(COn2nnc3ccc(S(C)(=O)=O)cc32)n1,·,-1
COCCNC(=O)c1cc(-c2ccccc2O)no1,-1.5,2
O=c1cc(CN2CCCc3ccccc32)nc2sccn12,-7.9*,12
Cc1cc(N2CCCC2)ccc1/C=C/C1=CCN(C)CC1,-4.1*,-8
O=C1C(c2ccnc3ccccc23)=C(O)c2ccccc21,-4.2*,2
SMILES,LANA-nucl inh,BasE inh
O=c1oc2ccccc2c(O)c1Cc1cc(Cl)c2cccnc2c1O,·,23
FC(F)(F)c1ccccc1NNC(=S)NCCN1CCOCC1,·,0
Cc1cc(C)c(Cn2cccc2C2=NC(C(C)C)CO2)c(C)c1 (stereo unspecified),-0.5,2
Cc1cc(NCCN(C)C)c2ccccc2n1,-2.2*,3
Clc1ccc(Oc2cnns2)c2ccccc12,-0.4,·
CCCc1c(C(=O)Nc2cc(F)ccc2F)cnn1C,·,2
COc1ccc(-c2csc(/C(C#N)=C(\O)CSc3nccn3C)n2)cc1OC,·,31*
Cc1cc(O)c(Cc2cc(Cl)c3cccnc3c2O)c(=O)o1,·,78*
CCCN1C(=O)c2ccccc2NC1c1cccc(O)c1O (stereo unspecified),·,1
Cc1cc(=O)n2nc(N(C)CC(=O)NC3CCCc4ccccc43)sc2n1 (stereo unspecified),-2.3*,-1
Nc1cccnc1Nc1ccccc1,-3.1*,24
COCCNC(=O)c1cc(Br)cs1,0.078,2
O=C(CCCCCN1C(=O)c2ccccc2C1=O)Nc1ccc2c(c1)OCO2,-0.75,-2
CCOc1cc(/C=C2/SC(=O)NC2=O)ccc1OCC(=O)O,·,-2
CC1=CC(C)=N/C1=C/c1c(O)[nH]c(=O)[nH]c1=O,-7.6*,1
Clc1ccc(CCNc2ncnc3c2nc2n3CCCC2)cc1,1.2,-5
CS(=O)(=O)N1CCc2cc(C(=O)CSc3nc4ccccc4o3)ccc21,·,1
COc1cccc(NC(=O)Cn2ncc3c2-c2ccccc2OC3)c1,-2.3*,-1
CCOC(=O)c1ccccc1NC(=O)/C(C#N)=C/c1ccc(-c2ccc(Cl)cc2)o1,-4.3*,10
Cc1ccc(OCC(=O)NC2CCC(C)CC2)cc1C (stereo unspecified),·,1
Cn1cccc1/C=C1/SC(=S)N(c2ccc(C(=O)O)cc2)C1=O,-0.2,-37
Cn1nc(-c2ccc(F)cc2)nc2c(=O)n(C)c(=O)nc1-2,-4.8*,36
COc1ccc(SCC(=O)c2cn(CCC#N)c3ccccc23)cc1,·,-3
COc1ccc(S(N)(=O)=O)cc1C(=O)OCc1cn2cc(Cl)ccc2n1,·,0
Cc1ccc(C)c(OCCn2cc(/C=C3\C(=N)N4N=C(S(C)(=O)=O)SC4=NC3=O)c3ccccc32)c1,-0.034,8
O=C(Cn1cnnn1)NC1CCCc2ccccc21 (stereo unspecified),·,2
